Only some compounds are listed: those with a hit (about 2.1% of all), similar ones and a draw of the others.
CXCR6 block: CXCR6 (human) receptor inhibition; 360,000 tested, 0.36% active; inhibition, % at 20 µM; CHO-K1 PathHunter CXCR6 beta-arrestin, luminescence; O00574; in the data active = inhibition above about 34%, passing the limit was not always enough;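 also: antagonist mode with CXCL16 agonist at 10 nM final; 0% = 10 nM CXCL16 with DMSO and 100% = unstimulated wells without agonist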
HTR2A ag: mouse HTR2A agonism via beta-arrestin recruitment. CHO-K1 mHTR2A beta-arrestin complementation, luminescence; percent of 30 µM serotonin response. activation, % at 7.6 µM. 360,000 tested, 0.66% active;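 active = activation above a run cutoff, the mean activation of all tested compounds plus 3 SD, cut at about 14% in these data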;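 also: 0% = plate median of compound wells and 100% = 30 µM serotonin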
EBI2 block: EBI2 (human) antagonism; EBI2 beta-arrestin recruitment, luminescence, 7a,25-OHC stimulated; 360,000 tested, 0.81% active; P32249; inhibition, % at 5 µM; in the data active = inhibition above about 38%;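 also: enzyme fragment complementation signal reports receptor beta-arrestin coupling in cells; 0% = agonist plus DMSO wells and 100% = wells without agonist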
APJ antagonist: blocks the human apelin receptor APJ | P35414 | CHO-K1 APJ beta-arrestin complementation, luminescence | inhibition, % at 20 µM | 330,000 tested, 0.32% active | AID 2521;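 active = inhibition above about 40% at 20 µM, limit read from the data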;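 also: cells challenged with 10 nM apelin-13 agonist together with compound; plate controls were apelin-13 plus DMSO wells for no effect and DMSO wells lacking apelin-13 for full effect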
CCR6 antag: antagonists of human CCR6 receptor | inhibition, % at 20 µM | CHO-K1 CCR6 PathHunter beta-arrestin, luminescence, CCL20-stimulated | P51684 | AID 493098 | 340,000 tested, 0.49% active;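 active = compounds whose inhibition of the agonist-driven luminescence signal at 20 µM reaches about 50%, limit read from the data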;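 also: cells stimulated with CCL20 at 14 nM final; plate controls were DMSO with CCL20 for no effect and DMSO without agonist for full effect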
Target sequence (P51684 whole entry, looked up): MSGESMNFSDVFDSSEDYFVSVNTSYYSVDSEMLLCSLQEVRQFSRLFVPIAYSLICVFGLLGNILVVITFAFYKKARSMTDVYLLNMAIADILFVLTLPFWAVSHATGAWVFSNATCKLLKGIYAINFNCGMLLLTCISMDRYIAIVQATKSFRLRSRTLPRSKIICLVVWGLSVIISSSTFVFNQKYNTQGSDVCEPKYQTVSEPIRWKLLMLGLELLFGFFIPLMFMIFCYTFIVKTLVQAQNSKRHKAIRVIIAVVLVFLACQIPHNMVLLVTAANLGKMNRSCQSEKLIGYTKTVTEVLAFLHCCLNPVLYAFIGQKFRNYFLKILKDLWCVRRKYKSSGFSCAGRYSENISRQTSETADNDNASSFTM
APJ agonist: APJ receptor agonism. P35414. CHO-K1 APJ PathHunter beta-arrestin, luminescence; 0% DMSO wells, 100% apelin. activation, % at 20 µM. 330,000 tested, 0.11% active;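 active = activation more than six SD over the plate average, tested at 20 µM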;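 also: 0% = DMSO alone and 100% = apelin-13 at 10 nM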
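Test system: CHO-K1 APJ beta-arrestin complementation cell line | Compound: Single test compound dose, 20 µM final, 1% DMSO | Incubation: Compound 90 min 25 °C, reagent 1 h | Measured by: beta-gal luminescence | Read-out basis: APJ–arrestin association signal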
The depositor's hits bear a star; x = not tested or not shown.

SMILES	CXCR6 block	HTR2A ag	EBI2 block	APJ antagonist	CCR6 antag	APJ agonist
CCN(CC)C(=O)CSc1nc2cc3c(cc2c(=O)n1Cc1ccc(OC)cc1)OCO3	4	-1	3	-1	12	-1
O=C(CSc1nc(-c2ccco2)cc(C(F)(F)F)n1)NCCCn1ccnc1	48*	7	-4	-6	-5	-2
O=c1oc2ccccc2c(Cl)c1CN1CCCCC1	96*	3	-2	87*	92*	-8
CC(=NNc1nc2ccccc2o1)c1ncccn1	-7	-12	55*	x	1	x
Cc1cccc2c1NC(=O)/C2=C\C(=O)c1cccs1	12	-5	43*	12	46	0
COc1cc2nc(CN3CCN(C(C)=O)CC3)[nH]c(=O)c2cc1OC	-3	0	3	8	-7	-1
Cc1cc(C)cc(OCC(O)CN2CCN(C(=O)c3ccco3)CC2)c1 (stereo not given)	7	4	10	-10	13	-3
Nc1c(S(=O)(=O)O)cc(NC(=O)c2ccccc2)c2c1C(=O)c1ccccc1C2=O	29	-1	11	1	55*	-1
Cc1cc(N/N=C/c2ccc(O)cc2O)nc(-n2nc(C)cc2C)n1	92*	-25	84*	x	93*	x
Cc1c(NC(=O)CN2C(=O)c3ccccc3C2=O)c(=O)n(-c2ccccc2)n1C	-12	3	-5	5	6	-2
Cc1cc(N2CCN(c3ccc(F)cc3)CC2)nc2cc(O)ccc12	-9	-9	-1	10	10	-4
C#CCOCCOCCOCCNc1nc(N2CCN(C(=O)CCCCCCCCCCNC(=O)[C@H]([C@@H](C)CC)n3cc(CCCCN=C(N)N)nn3)CC2)nc(N2CCN(C(=O)CCCCCCCCCCNC(=O)[C@H]([C@@H](C)CC)n3cc(CCCCN=C(N)N)nn3)CC2)n1	x	x	x	27	x	71*
Cc1ccc(CNC(=O)c2ccc(N3CCC4(CC3)CC(c3ccccc3)=NO4)c(NC(=O)c3ccccc3)c2)cc1	-5	2	6	17	7	-5
COc1cc2c(cc1OC)C(c1ccc(-c3cc(Cl)ccc3Cl)o1)=NCC2	-1	-8	62*	11	0	-1
CCNC(=O)c1ccc(C2SCC(=O)N2CCc2ccccc2)cc1 (stereo not given)	-4	-1	4	-5	2	-3
O=C(CN1CCN(c2ccc(Cl)cc2[N+](=O)[O-])CC1)N1CCOCC1	-7	-1	7	-2	-8	3
COc1ccc(S(=O)(=O)N2CCOC2CNC(=O)C(=O)NCc2ccc3c(c2)OCO3)cc1C (stereo not given)	-5	1	-1	x	x	x
NS(=O)(=O)c1ccc(NCc2ccccc2OCc2ccc(F)cc2)cc1	-10	-8	2	-26	-4	0
CN(C)c1ccc(-c2noc(C3CCN(S(=O)(=O)c4ccc(C(=O)O)cc4)CC3)n2)cc1	1	-2	-4	6	-9	-3
Cc1ccccc1C1=C/C(=C(\SS/C(C(=O)c2ccc(OCC(=O)O)c(Cl)c2Cl)=C2\C=C(c3ccccc3C)SS2)C(=O)c2ccc(OCC(=O)O)c(Cl)c2Cl)SS1	29	14	13	x	62*	x
CC(=O)Nc1ccc(Nc2c3c4c(cccc4n(C)c2=O)C(=O)c2ccccc2-3)cc1	26	2	13	21	52*	-1
c1ccc(N=NC2=NN(c3ccccc3)CS2)cc1	42*	-3	-1	x	x	x
COCCN(C(=O)c1cc(-c2ccc(F)cc2)nc2ccccc12)c1c(N)n(CC(C)C)c(=O)[nH]c1=O	-10	4	-11	x	3	x
O=C(O)c1cc(N=Nc2c(O)ccc3ccccc23)cc(C(=O)O)c1	28	4	15	x	57*	x
COc1ccc(-c2sc3ccc(OC)cc3c2-c2ccc(OCCN3CCOCC3)cc2)cc1	-4	-4	52*	x	28	x
SMILES	CXCR6 block	HTR2A ag	EBI2 block	APJ antagonist	CCR6 antag	APJ agonist
CC(CCc1ccccc1)NC(=O)/C=C/c1ccc(Cl)cc1 (stereo not given)	-6	-4	31	5	16	-2
O=C(O)c1ccc(CNCc2ccccc2F)cc1	-12	5	-19	-5	-7	0
O=C(N/N=C/c1cc([N+](=O)[O-])ccc1O)C1CC1	21	-24	62*	10	42	-4
COCOc1ccc(-c2cc(=O)c3c(O)cc(OCOC)cc3o2)cc1	-3	5	4	7	6	-6
COc1cc(/C=N/N=C2/C(=O)Nc3ccccc32)ccc1O	14	1	-27	29	56*	-3
CCN(CC)c1ccc(/C=N/N=C(c2ccccc2)c2ccccc2)c(O)c1	2	-2	66*	5	21	-1
Cn1c(SCc2cccc(Br)c2)nc2ccccc2c1=O	18	4	0	7	16	-6
COC(=O)C1=C(N)Oc2cc(C)n(Cc3ccco3)c(=O)c2C1c1cccc(Cl)c1 (stereo not given)	14	0	-1	15	14	-4
CCOc1cccc(/C=N/NC(=O)c2cccnc2)c1O	-12	-1	7	10	2	-2
CC(=O)NC12CC3CC(C1)CC(C(=O)N1CCN(S(=O)(=O)c4ccc(Cl)s4)CC1)(C3)C2	8	7	9	12	11	6
CCN(CC)S(=O)(=O)c1ccc2oc(C(=O)NCc3ccc(F)cc3)c(C)c2c1	5	-4	50*	-1	11	0
COc1ccc(OC)c(S(=O)(=O)ON2C(=O)c3ccccc3C2=O)c1	11	2	-6	20	57*	1
O=C(c1cccc(F)c1)N1CCN(c2cccc(Cl)c2)CC1	-11	-1	5	-9	4	-2
CCOc1ccc2c(c1)C(=NNC(=O)c1ccncc1)c1cc(OCC)ccc1-2	34	0	8	57*	40	-12
O=C(NCCOc1ccccc1)c1cc([N+](=O)[O-])ccc1N1CCOCC1	6	-9	59*	-38	15	-2
CCn1c(SCC(=O)Nc2cccc(NC(C)=O)c2)nc2c([nH]c3ccccc32)c1=O	8	5	8	-45	13	-3
COC(=O)c1ccccc1NC(=O)N1CCCC1	10	3	-2	0	0	2
COc1cc(C2N(c3ccccc3)CCN2c2ccccc2)ccc1OC(C)=O	-1	-1	5	14	13	0
Cc1ccsc1C=Nc1ccc(O)cc1	-6	8	45*	-14	8	-1
CC(C)N=c1cc2n(-c3ccc(Cl)cc3)c3ccccc3nc-2cc1Nc1ccc(Cl)cc1	46*	-12	4	67*	50	-7
CN(C(=O)COC(=O)c1ccc(Cl)c(S(=O)(=O)N2CCCCCC2)c1)C1CCS(=O)(=O)C1 (stereo not given)	-6	6	-2	5	1	-2
CCN1/C(=c2/s/c(=C3/C(=O)N(c4ccccc4)N=C3C)n(CC)c2=O)C=Cc2ccccc21	10	12	-1	11	52*	-2
O=c1[nH]c2cccnc2n1-c1cccc([N+](=O)[O-])c1	x	x	x	-14	14	-6
Cc1ccccc1N(CC(=O)NC1CCCC1)C(=O)C1(C)CC(=O)N=C2C=CC=CN21 (stereo not given)	4	2	1	18	3	-4
C=CCN1C(=O)/C(=C/c2ccc(OC(C)=O)c(OCC)c2[N+](=O)[O-])SC1=S	42*	-3	-18	x	54*	x
COc1cc(N=Nc2cccc(S(N)(=O)=O)c2)c2ccccc2c1N	31	-8	13	x	67*	x
